Source: PMC5697452 (ACS Chemical Biology, 2017)
“Also recorded” adds a separate entry of the source.

Tests used:
[1] = tested on: proMMP-9-mediated cancer cell migration; conditions: in vitro; cited from earlier work
[2] = tested on: HT1080 cells on chicken embryo CAM; assay: Chorioallantoic membrane; format: in vivo; conditions: final concentration estimated 0.5 μM, 7-day incubation, vs DMSO and 1f
How it was run: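 Ex ovo chick embryos were inoculated at day 10 with pretreated GFP-expressing HT1080 cells in a 3 mg/mL collagen solution seeded atop the CAM. Compound was added from a 100 μM stock (estimated final 0.5 μM), with DMSO control. After 7 days at 37 °C, CAM segments were formalin-fixed, OCT-embedded, cut at 6 μm and H&E stained. GFP+ cells were scored by fluorescence microscopy.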

cancer metastasis = conditions: in vivo mouse xenograft model; cited from earlier work
closely related MMPs = conditions: cited from earlier work
APMA-activated MMP-9 = APMA-activated MMP-9 (Homo sapiens, UniProt P14780); assay: Fluorogenic peptide assay of MMP-9 catalytic activity; format: biochemical; conditions: 10 μM fluorogenic peptide, 2 h; for inhibition of MMP-9 catalytic activity: 50 μM compound
APMA-activated MMP-9, sequence (P14780 107-707 limits assumed): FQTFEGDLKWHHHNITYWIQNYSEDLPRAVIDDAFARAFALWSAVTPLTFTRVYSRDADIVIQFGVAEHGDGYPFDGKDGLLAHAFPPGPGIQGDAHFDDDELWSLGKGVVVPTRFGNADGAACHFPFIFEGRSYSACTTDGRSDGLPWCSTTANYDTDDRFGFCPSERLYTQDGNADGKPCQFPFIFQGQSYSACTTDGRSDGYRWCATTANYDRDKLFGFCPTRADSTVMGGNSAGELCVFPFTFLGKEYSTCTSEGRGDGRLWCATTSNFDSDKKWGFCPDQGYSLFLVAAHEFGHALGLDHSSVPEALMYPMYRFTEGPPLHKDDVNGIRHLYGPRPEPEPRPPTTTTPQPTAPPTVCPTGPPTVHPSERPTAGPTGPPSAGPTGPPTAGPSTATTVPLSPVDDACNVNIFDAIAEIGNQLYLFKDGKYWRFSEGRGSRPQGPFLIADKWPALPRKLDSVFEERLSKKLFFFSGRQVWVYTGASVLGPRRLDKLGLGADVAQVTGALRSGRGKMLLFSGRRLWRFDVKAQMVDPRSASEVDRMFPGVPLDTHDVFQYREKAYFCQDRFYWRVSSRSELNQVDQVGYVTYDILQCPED
How it was run: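 Recombinant proMMP-9 was activated overnight at 37 °C in TNC buffer with 1 mM APMA. […] Fluorescence (ex 320/em 405 nm) was read every 10 min over 2 h.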

MMP-9 = conditions: cited from earlier work
HT1080 cells [3] = assay: Cellular adhesion assay on collagen or fibronectin; format: cell-based, human; conditions: 30 min at 37 °C
How it was run: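 HT1080 cells seeded in 96-well plates coated with a thin layer of collagen or fibronectin (5 μg/mL in PBS). Cells were held 30 min at 37 °C with test compound. Wells were then washed and the cells fixed in 4% paraformaldehyde and stained with DAPI. Adherent cells were imaged and counted automatically.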

[4] = tested on: HT1080 cells on chicken embryo CAM; assay: Chorioallantoic membrane; format: in vivo; conditions: final concentration estimated 0.5 μM, 4-day incubation, vs DMSO and 1f
How it was run: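 Fertilized white chicken eggs were incubated 3 days at 37 °C and 70% humidity, then cultured ex ovo in Petri dishes. HT1080 cells adsorbed onto a gelatin sponge were implanted on the CAM. Compound was added from a 100 μM stock (estimated final 0.5 μM); DMSO served as control. Blood vessels surrounding the sponge were counted on day 4 at 37 °C.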

HT1080 cells [5] = assay: Immunofluorescence of HT1080 cells; format: cell-based, human; conditions: for MMP-9 cell surface localization: 50 μM; for formation of FAK and PAX adhesion junctions: 50 μM overnight
How it was run: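 HT1080 cells were fixed in 4% paraformaldehyde/PBS and blocked in 5% BSA/PBS. Staining used anti-MMP-9 (anti-rabbit Alexa 488) with anti-α4 and/or anti-β1 integrin (anti-mouse Alexa 568), or anti-p-FAK Tyr576/577 (Alexa 568) and anti-p-PAX Tyr118 (Alexa 488). Nuclei were counterstained with DAPI, and images were taken by two-photon laser-scanning confocal microscopy.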

[6] = tested on: EGFR, AKT, Erk1/2, Src, FAK, PAX phosphorylation; assay: Immunoblot of downstream signaling phosphorylation in HT1080 cells; format: cell-based, human; conditions: 50 μM
How it was run: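 HT1080 cells transiently expressing Myc-tagged MMP-9 were treated with 50 μM compound. Lysates were run on 10% SDS-PAGE and immunoblotted for phospho-Src Tyr418, phospho-FAK Tyr576/577 and phospho-PAX Tyr118.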

[7] = tested on: HT1080 fibrosarcoma cells; assay: Two-dimensional dot migration assay, HT1080 cells; format: cell-based, human; conditions: 50 µM, relative to control groups
[8] = tested on: proMMP-14 expressing COS-1 cells; assay: Two-dimensional dot migration assay, COS-1 cells expressing proMMP-14; format: cell-based, monkey; conditions: 50 μM
How it was run: (§1)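 COS-1 cells expressed vector pQCXIP, proMMP-2, proMMP-9 or proMMP-14 (polyethylenimine transfection, 48 h at 37 °C); expression was checked by immunoblot of lysates and serum-free medium. Cells were mixed 1:1 with neutralized type I collagen (3 mg/mL) on ice, and 1 μL dots (1 × 10^7 cells/mL) were set. Dots were covered with complete medium ± 50 μM compound for 18 h, then fixed and DAPI-stained, and migrated cells were counted.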

proMMP-9/MMP-2PEX = assay: Tryptophan fluorescence binding assay with chimera proMMP-9/MMP-2PEX; design: species or system human; conditions: chimera with MMP-2 PEX domain, 0.5 μM
How it was run: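 Purified recombinant chimera (0.5 μM) was titrated with test compound in TNC buffer (50 mM Tris-HCl, 10 mM CaCl2, pH 7.5). A buffer-only addition served as the protein stability control. After each addition the sample was stirred 1 min at RT, excited at 280 nm, and scanned 300–425 nm, averaging three scans. Kd was fitted to ΔF/ΔFMax, where ΔF is the emission shift in nm.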

proMMP-9 [9] = biological target: T1, proMMP-9 (Homo sapiens, UniProt P14780); assay: Tryptophan fluorescence blue-shift binding assay with proMMP-9
T1 sequence (P14780 20-707 limits assumed): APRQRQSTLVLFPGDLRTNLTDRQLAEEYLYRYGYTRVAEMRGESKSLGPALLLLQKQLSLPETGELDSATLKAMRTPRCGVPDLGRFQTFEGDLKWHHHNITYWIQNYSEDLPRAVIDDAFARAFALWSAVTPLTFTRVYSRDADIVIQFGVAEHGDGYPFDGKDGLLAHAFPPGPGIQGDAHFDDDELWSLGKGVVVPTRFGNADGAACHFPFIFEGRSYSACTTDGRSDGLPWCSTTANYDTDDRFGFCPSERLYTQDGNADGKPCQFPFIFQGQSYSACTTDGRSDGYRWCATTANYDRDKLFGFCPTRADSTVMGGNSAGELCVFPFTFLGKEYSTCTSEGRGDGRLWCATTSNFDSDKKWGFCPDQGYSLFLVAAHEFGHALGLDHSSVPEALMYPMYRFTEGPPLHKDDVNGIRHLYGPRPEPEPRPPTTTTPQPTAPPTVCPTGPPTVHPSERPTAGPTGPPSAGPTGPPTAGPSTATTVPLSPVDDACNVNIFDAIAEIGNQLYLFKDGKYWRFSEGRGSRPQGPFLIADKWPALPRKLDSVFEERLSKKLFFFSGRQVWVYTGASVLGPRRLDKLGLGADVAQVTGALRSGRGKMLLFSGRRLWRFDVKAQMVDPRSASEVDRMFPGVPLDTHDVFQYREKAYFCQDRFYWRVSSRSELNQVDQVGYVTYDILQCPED

proMMP-9 [10] = biological target: T1, proMMP-9; assay: Saturated transfer difference; format: binding; conditions: compound:protein 38:1 (300 µM:8 µM), 4 °C
COS-1 cells = assay: MTT cell viability, COS-1 cells; format: cell-based, monkey; conditions: 24 h
How it was run: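 COS-1 cells stably expressing vector control or proMMP-9 cDNA were treated 24 h with DMSO, 50 μM compound, or 100 nM staurosporine (positive control for acute toxicity). Viability was assessed by MTT.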

[11] = tested on: HT1080 fibrosarcoma cells; assay: Chronic toxicity in HT1080 fibrosarcoma cells; format: cell-based, human; conditions: 100 μM, retreated every 3 days for 9 days; data not shown
How it was run: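 HT1080 cells were cultured in complete medium with or without compound, with medium and compound replaced repeatedly over 9 days. Viability was measured daily by MTT: 4 h at 37 °C, then formazan solubilised and absorbance read at 570 nm.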

proMMP-2 = biological target: T2, proMMP-2 (Homo sapiens, UniProt P08253); assay: Saturated transfer difference; format: binding; conditions: compound:protein 38:1 (300 µM:8 µM), 4 °C
T2 sequence (P08253 30-660 limits assumed): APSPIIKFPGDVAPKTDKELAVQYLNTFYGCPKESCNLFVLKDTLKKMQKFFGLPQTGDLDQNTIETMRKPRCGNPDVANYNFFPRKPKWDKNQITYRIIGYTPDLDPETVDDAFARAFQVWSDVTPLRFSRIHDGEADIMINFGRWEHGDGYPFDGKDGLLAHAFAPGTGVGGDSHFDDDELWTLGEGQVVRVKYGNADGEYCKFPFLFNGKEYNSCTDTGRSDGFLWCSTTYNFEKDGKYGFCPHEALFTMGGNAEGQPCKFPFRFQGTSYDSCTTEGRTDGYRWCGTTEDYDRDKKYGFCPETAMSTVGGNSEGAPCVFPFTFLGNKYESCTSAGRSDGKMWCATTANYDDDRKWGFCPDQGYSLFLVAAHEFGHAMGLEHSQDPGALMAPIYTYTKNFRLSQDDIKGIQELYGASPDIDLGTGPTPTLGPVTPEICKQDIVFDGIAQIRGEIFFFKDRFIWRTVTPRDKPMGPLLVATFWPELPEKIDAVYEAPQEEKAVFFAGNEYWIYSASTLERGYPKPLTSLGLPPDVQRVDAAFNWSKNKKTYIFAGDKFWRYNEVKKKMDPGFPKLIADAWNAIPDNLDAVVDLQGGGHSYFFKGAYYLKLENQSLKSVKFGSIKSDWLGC

[12] = tested on: EGFR-CD44 and EGFR-β1 integrin; assay: Co-immunoprecipitation of endogenous EGFR in HT1080 cells; format: cell-based, human; conditions: 50 μM
[13] = tested on: proMMP-2 expressing COS-1 cells; assay: Two-dimensional dot migration assay, COS-1 cells expressing proMMP-2; format: cell-based, monkey; conditions: 50 μM
How it was run: as §1

Q: With CCCc1cc(=O)nc(SCC(=O)Nc2ccc(OC(F)F)cc2)[nH]1 [Compound 1a, N-(4-Difluoromethoxyphenyl)-2-(4-oxo-6-propyl-1,4-dihydropyrimidin-2-ylthio)acetamide] as the compound, how does the “proMMP-9-mediated cancer cell migration and proliferation” value [1] read?
A: Its value is “inhibited proMMP-9-mediated cancer cell migration and proliferation”.

Q: And the “invasion of CAM tissue by HT1080 cells” value [2]?
A: The value was “reduced invasion of CAM tissue”.

Q: And the cancer metastasis (cancer metastasis)?
A: The cancer metastasis was “effectively prevented cancer metastasis”.

Q: What about the “binding to closely related MMPs” value (closely related MMPs) of the same compound?
A: Its value is “does not bind to closely related MMPs”.

Q: What about the “inhibition of MMP-9 catalytic activity” value (APMA-activated MMP-9) of the same compound?
A: Its value is “No inhibition of the catalytic activity was observed”.

Q: What about the “inhibition of MMP-9 enzymatic activity” value (MMP-9) of the same compound?
A: Its value is “did not inhibit MMP-9 enzymatic activity”.

Q: What about the “cell adhesion to collagen or fibronectin” value (HT1080 cells [3]; 50 µM) of the same compound?
A: The value was “inhibited cellular adhesion”.

Q: What about the “angiogenic potential of HT1080 cells (neovascularization)” value [4] of the same compound?
A: The value was “significantly reduced the angiogenic potential”.

Q: And the “MMP-9 cell surface localization” value (HT1080 cells [5])?
A: The value was “loss of MMP-9 from the cell surface”.

Q: And the “formation of FAK and PAX adhesion junctions” value (HT1080 cells [5])?
A: Its value is “decrease in the formation of FAK and PAX adhesion junctions”.

Q: And the “phosphorylation of Src Tyr418 and downstream FAK Tyr576/577 and PAX Tyr118” value [6]?
A: Its value is “reduced Src^Tyr418 phosphorylation”.

Q: What about the inhibition of migration [7] of the same compound?
A: Its inhibition of migration is “the same inhibition potency was observed”.

Q: Which results are given for O=C(CCCSc1nc2c(c(=O)[nH]1)CCCC2)Nc1ccc(F)cc1 [Compound 3c, N-(4-Fluorophenyl)-4-(4-oxo-3,4,5,6,7,8-hexahydroquinazolin-2-ylthio)butanamide]?
A: inhibition of proMMP-14 mediated cell migration [8]: lack of inhibition; invasion of CAM tissue by HT1080 cells [2]: blocks cancer cell invasion of the basement membrane; also recorded: reduced invasion of CAM tissue; shift in tryptophan fluorescence upon titration (proMMP-9/MMP-2PEX): no shift in fluorescence was observed; binding affinity relative to parent compound 1a (proMMP-9 [9]; Kd comparison): four times tighter; maximal λMax shift (proMMP-9 [9]; after treatment with 25 μM inhibitor, ex 280 nm): 9 nm; Kd (proMMP-9 [9]; tryptophan fluorescence, purified recombinant proMMP-9 0.5 μM, TNC buffer pH 7.5): 320 nM; STD NMR peaks (proMMP-9 [10]): STD peaks were observed in the presence of proMMP-9; decrease in cell growth (COS-1 cells; 50 μM, nonstatistically significant): 8%; cell death (chronic toxicity) [11]: No cell death was observed; inhibition of MMP-9 catalytic activity (APMA-activated MMP-9): No inhibition of the catalytic activity was observed; cell adhesion to collagen or fibronectin (HT1080 cells [3]; 50 µM): inhibited cellular adhesion; STD NMR peaks (proMMP-2): not in the presence of proMMP-2; interaction between EGFR-CD44 and EGFR-β1 integrin [12]: Decreased interaction between EGFR-CD44 and EGFR-β1 integrin; inhibition of proMMP-2 mediated cell migration [13]: lack of inhibition; angiogenic potential of HT1080 cells (neovascularization) [4]: reduces angiogenesis; also recorded: significantly reduced the angiogenic potential; MMP-9 cell surface localization (HT1080 cells [5]): loss of MMP-9 from the cell surface; formation of FAK and PAX adhesion junctions (HT1080 cells [5]): decrease in the formation of FAK and PAX adhesion junctions; phosphorylation of Src Tyr418 and downstream FAK Tyr576/577 and PAX Tyr118 [6]: reduced Src^Tyr418 phosphorylation; inhibition of migration [7]: the same inhibition potency was observed

Q: For CNC(=O)[C@@H](NC(=O)[C@H](CC(C)C)[C@H](O)C(=O)NO)C(C)(C)C [Marimastat, reference compound], which “substrate cleavage by activated MMP-9” value (APMA-activated MMP-9; 250 nM Marimastat) is on record?
A: Its value is “no substrate cleavage was observed”.

Q: And the “cell adhesion to collagen or fibronectin” value (HT1080 cells [3]; 80 nM Marimastat)?
A: Its value is “no observable effect on cell attachment”.

Q: And the “formation of focal adhesion contact sites” value (HT1080 cells [5]; 80 nM marimastat)?
A: Its value is “did not prevent the formation of focal adhesion contact sites”.

Q: With CN[C@@H]1C[C@H]2O[C@@](C)([C@@H]1OC)n1c3ccccc3c3c4c(c5c6ccccc6n2c5c31)C(=O)NC4 [STS, staurosporine, reference compound] as the compound, how does the cell death (COS-1 cells; 100 nM, positive control) read?
A: The cell death was “Significant cell death”.
